Screens as filed in PubChem.
This is a sample that favours compounds with a hit; in the whole collection about 2.3% have one here.
MEKK2 WT-MEK5 = raises or lowers MEK5 binding to wildtype human MEKK2 PB1 domain; Q9Y2U5; bead flow cytometry, Alexa488-MEK5 binding to MEKK2 WT; actives lie on both sides; binding response (% of control), % at 10 µM; actives 1.1% (n = 290,000); AID 1531; in the data active = binding response below about 67% or above about 130%
MEKK2 mut-MEK5 = signal of MEK5 binding to mutant human MEKK2 PB1 domain; bead flow cytometry, Alexa488-MEK5 binding to MEKK2 mutant; percent response, % at 10 µM; actives 0.35% (n = 290,000); in the data active = percent response above about 24%, passing the limit was not always enough
MEKK3 PB1 HTS = MEKK3-MEK5 PB1 interaction, increase or decrease. binding response (% of control), % at 10 µM. Q99759. bead-based flow cytometry, Alexa488-MEK5 binding to MEKK3; actives lie on both sides; 0 = blocked by unlabeled MEK5, 100 = vehicle. AID 1529. actives 1.4% (n = 290,000);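 active = binding response more than 3 SD above or below the average of its plate-row segment, actives on both sides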;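 note: Alexa488 bead fluorescence after subtracting the streptavidin-only scavenger bead signal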
Target sequence (Q99759 whole entry, looked up): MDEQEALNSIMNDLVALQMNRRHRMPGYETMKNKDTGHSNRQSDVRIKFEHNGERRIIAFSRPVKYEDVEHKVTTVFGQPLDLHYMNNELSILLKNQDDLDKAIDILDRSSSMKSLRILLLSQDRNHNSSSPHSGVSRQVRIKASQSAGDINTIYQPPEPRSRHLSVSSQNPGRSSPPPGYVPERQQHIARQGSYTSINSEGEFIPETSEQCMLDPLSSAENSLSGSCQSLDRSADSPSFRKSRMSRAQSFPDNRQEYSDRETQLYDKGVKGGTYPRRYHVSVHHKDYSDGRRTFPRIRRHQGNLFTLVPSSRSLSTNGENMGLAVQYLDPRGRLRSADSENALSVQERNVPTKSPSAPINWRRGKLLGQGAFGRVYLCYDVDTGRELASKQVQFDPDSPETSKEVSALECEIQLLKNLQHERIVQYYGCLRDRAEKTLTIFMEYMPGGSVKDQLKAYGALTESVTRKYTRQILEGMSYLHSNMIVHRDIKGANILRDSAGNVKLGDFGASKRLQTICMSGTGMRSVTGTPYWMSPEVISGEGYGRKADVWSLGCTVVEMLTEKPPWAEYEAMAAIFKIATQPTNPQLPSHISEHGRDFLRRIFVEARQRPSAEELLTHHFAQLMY
Arr AP2 block = inhibitors of human beta-arrestin and AP2 interaction; actives 0.31% (n = 340,000); inhibition, % at 10 µM; FITC-arrestin peptide / GST-AP2 beads, flow cytometry; AP2 beta2 appendage carries R879A mutation;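 active = inhibition above a set limit, near 3 SD of compounds lacking own fluorescence, cut at about 54% in these data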
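system = GST-tagged AP2 beta2-adaptin appendage (R879A) on 4 µm glutathione beads | reagent = FITC-labelled arrestin peptide probe, 50 nM final | schedule = compound with beads 12 min RT, then probe 1 h RT | signal = HyperCyt-sampled flow cytometry, FL1 channel, ex 488/em 535 nm | read-out = percent response from loss of bead-bound FITC fluorescence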
MEKK2wt confirm = raises or lowers MEK5 binding to wildtype human MEKK2, retest | actives 2.4% (n = 5,900) | shares compounds with MEKK3 PB1 HTS | binding response (% of control), % at 10 µM | bead flow cytometry, Alexa488-MEK5 binding to MEKK2 WT; actives lie on both sides; in the data active = binding response below about 16% or above about 210%; inactive = in between
MEKK2mut confirm = signal of MEK5 binding to mutant human MEKK2, retest; bead flow cytometry, Alexa488-MEK5 binding to MEKK2 mutant; actives 2% (n = 5,900); percent response, % at 10 µM; shares compounds with MEKK3 PB1 HTS; in the data active = percent response mostly above about 71%, no sharp cut-off; inactive = mostly below about 38%;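 note: higher means compound restores mutant binding toward wildtype level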
MEKK3 confirm = confirmation of inhibitors of MEK5 binding to human MEKK3; shares compounds with MEKK3 PB1 HTS; bead flow cytometry, Alexa488-MEK5 binding to MEKK3; active compounds read low; binding response (% of control), % at 10 µM; actives 1.8% (n = 5,900); AID 1894;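 active = binding response below 72% of control, or above a set upper limit, though filed actives all read lower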;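 note: lower values mean stronger disruption of MEK5 binding to MEKK3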
A number is an active result; i = inactive; nt = no result given; ! = repeats disagree; [ ] = remark or other dose.

SMILES	MEKK2 WT-MEK5	MEKK2 mut-MEK5	MEKK3 PB1 HTS	Arr AP2 block	MEKK2wt confirm	MEKK2mut confirm	MEKK3 confirm
CC12CCC3c4ccc(OCC(=O)O)cc4CCC3C1CCC2=O (configuration not stated)	nt	nt	nt	i	nt	nt	nt
O=C(CCN1CCN(C/C=C/c2ccccc2)CC1)Nc1ccc(Cl)cc1	i	i	i	i	nt	nt	nt
CCN(C(=O)COC(=O)CCOc1ccc(C(C)(C)C)cc1)c1c(N)n(Cc2ccccc2)c(=O)[nH]c1=O	nt	nt	nt	i	nt	nt	nt
CC1C/C(=N/NC(=O)c2cccc(F)c2)c2ccc(O)cc2C1 (configuration not stated)	i	i	i	i	nt	nt	nt
COc1cc(C)ccc1OCCCOc1cc(C)ccc1Cl	i	i	i	i	nt	nt	nt
Cc1[nH]nc2c1C(Cc1ccccc1)C(C#N)=C(N)O2 (configuration not stated)	3.0[inhibitor]	i	2.0[inhibitor]	i	i	i	i
CN(C)CCNCCCNc1c2ccccc2nc2cccc([N+](=O)[O-])c12	nt	nt	nt	i	nt	nt	nt
C/C(=N\NC(=O)c1cccc([N+](=O)[O-])c1)c1ccncc1	i	i	49.0[inhibitor]	i	i	i	i
O=C(N[C@@H](Cc1ccccc1)C(=O)OCc1ccccc1)c1nc[nH]c1C(=O)NCc1ccccc1	i	i	i	i	nt	nt	nt
CN1C(=O)NC(c2ccc(O)cc2)C2=C1CN(c1ccc(O)cc1)C2=O (configuration not stated)	i	i	147	i	i	i	i
Cc1cc(Cl)ccc1NC(=O)CCCN1C(=O)CCC1=O	i	i	i	i	nt	nt	nt
Cc1ccc(Oc2cc([N+](=O)[O-])cc3c2C(=O)Nc2ccccc2O3)cc1	i	i	130.0	i	i	i	i
Cc1ccc(S(=O)(=O)N(CC(=O)N2CCc3ccccc3C2)c2ccc(Cl)c(Cl)c2)cc1	i	i	146.0	i	i	i	i
O=C(Nc1ccc(F)cc1)c1ccc(CSc2ccccc2)o1	i	i	145.0	i	i	i	i
Cc1nn(C)c(C)c1NC(=O)CSc1nc(Cc2ccccc2)nc2c1cnn2-c1ccccc1	i	i	74.0[inhibitor]	i	i	i	i
Cc1ccc(-n2ncc(C(=O)Nc3cc(Cl)ccc3Cl)c2C2CCNCC2)cc1	i	i	i	i	nt	nt	nt
O=C(Nc1cccc(Cl)c1)c1cccc(Oc2ccc([N+](=O)[O-])cc2Cl)c1	17.0[inhibitor]	i	i	i	i	i	i
C=CCN(C(=O)CSc1nc2c(sc3ccccc32)c(=O)n1CCN(CC)CC)c1ccccc1	192.0	65.0	i	i	i	i	i
CCc1ccc(NC(=O)CSc2nnc(CNC(=O)c3c(F)cccc3Cl)o2)cc1	3.0[inhibitor]	i	3.0[inhibitor]	i	i	i	i
CN1CCN(c2ccc(Cl)cc2NC(=O)c2ccc(S(=O)(=O)N(C)C)cc2)CC1	136	i	i	i	i	i	i
CCOC(=O)NN1C(=O)c2ccccc2NC1c1ccc(OC)cc1 (configuration not stated)	i	i	i	i	nt	nt	nt
COc1cccc(C2C3=C(CC(C)(C)CC3=O)OC(N)=C2[N+](=O)[O-])c1 (configuration not stated)	i	i	i	i	nt	nt	nt
CC1(C)CC(=O)C(N=Nc2ccc(Br)cc2)=C(O)C1	i	i	i	i	nt	nt	nt
CC1=CC2=NC(=O)CC(C)(C(=O)N(CC(=O)NC3CCCC3)c3cc(C)cc(C)c3)N2C=C1 (configuration not stated)	i	i	150	i	i	i	i
COc1ccccc1N1CCN(S(=O)(=O)c2ccc(Cl)s2)CC1	-4.0[inhibitor]	i	0.0[inhibitor]	i	i	i	56
O=C(Nc1ccc(OC(F)F)cc1)Nc1cccc(C(F)(F)F)c1	209	i	i	i	i	i	i
CCOc1cc(S(=O)(=O)NCc2ccccc2)ccc1Br	i	i	i	i	nt	nt	nt
